{"source": "ChEMBL document CHEMBL3867488", "about": "(ACS Med Chem Lett, 2016)", "key": {"[1]": {"target": "T1, Oxysterols receptor LXR-beta (Homo sapiens) (UniProt P55055)", "T1 sequence (whole entry)": "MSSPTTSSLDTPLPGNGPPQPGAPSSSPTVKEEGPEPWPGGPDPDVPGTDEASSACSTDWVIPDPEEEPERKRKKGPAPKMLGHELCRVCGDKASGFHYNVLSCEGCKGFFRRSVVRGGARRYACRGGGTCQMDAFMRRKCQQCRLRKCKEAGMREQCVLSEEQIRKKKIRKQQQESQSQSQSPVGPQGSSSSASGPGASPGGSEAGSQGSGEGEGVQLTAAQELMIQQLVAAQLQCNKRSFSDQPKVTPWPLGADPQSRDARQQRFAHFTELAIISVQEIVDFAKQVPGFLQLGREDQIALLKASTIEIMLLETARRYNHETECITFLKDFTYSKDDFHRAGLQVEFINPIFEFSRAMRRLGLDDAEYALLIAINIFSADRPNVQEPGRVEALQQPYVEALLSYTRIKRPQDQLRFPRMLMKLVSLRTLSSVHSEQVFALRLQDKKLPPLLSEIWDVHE", "assay": "(§1) Agonist activity at LXR-beta in human whole blood assessed as ABCA1 gene induction by measuring ABCA1 mRNA level after 4 hrs by SYBR-Green dye-based Q-PCR analysis relative to pan agonist 2-(4-(5-(5-cyano-1-(2,4-difluorobenzyl)-6-oxo-4-(trifluoromethyl)-1,6-dihydropyridin-2-yl)thiophen-2-yl)-3-methylphenyl)acetic acid", "format": "tissue-based"}, "[2]": {"target": "T1, Oxysterols receptor LXR-beta (Homo sapiens)", "assay": "as §1, with “as ABCG1” for “as ABCA1”", "format": "tissue-based"}, "[3]": {"assay": "Plasma concentration in cynomolgus monkey at 0.1 mg/kg, po qd administered via gavage for 14 days measured after 5 hrs of last-dose by LC/MS/MS analysis", "format": "ADME, organism-based, Macaca fascicularis", "method_in_brief": "(§2)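 Cynomolgus monkeys dosed daily for 14 days. On day 14, plasma drug concentration was taken 5 h post-dose. Plasma triglycerides were expressed as % elevation over baseline, with significance tested by ANOVA (p < 0.05).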"}, "[4]": {"target": "T2, Oxysterols receptor LXR-beta (Homo sapiens, UniProt P55055)", "T2 sequence (P55055 whole entry)": "T1 sequence (whole entry)", "assay": "Agonist activity at human LXR-beta expressed in African green monkey CV1 cells measured after 18 to 20 hrs by luciferase reporter gene assay", "format": "cell-based, CV-1"}, "[5]": {"target": "T1, Oxysterols receptor LXR-beta (Homo sapiens)", "assay": "Agonist activity at LXR-beta in human HeLa cells assessed as induction of ABCA1 by beta-galactosidase/luciferase reporter gene assay relative to control", "format": "cell-based", "method_in_brief": "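HeLa cells carrying endogenous LXRα and LXRβ receptors, transfected with an ABCA1 LXREx3 reporter construct; agonist-driven reporter induction measured.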"}, "[6]": {"test_system": "Cynomolgus monkey", "assay": "In vivo agonist activity at LXR-beta in cynomolgus monkey assessed as ABCG1 gene induction by measuring total RNA level at 0.1 mg/ kg, po qd administered via gavage for 14 days measured 5 to 6 hrs post-dose", "format": "functional, Macaca fascicularis", "method_in_brief": "(§3)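 Cynomolgus monkeys dosed daily for 14 days. ABCG1 mRNA induction measured in blood cells on day 14 and expressed as fold change. Plasma drug concentration taken about 5 h post-dose. Plasma triglycerides also measured against baseline, with significance by ANOVA.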"}, "[7]": {"test_system": "Cynomolgus monkey", "assay": "In vivo agonist activity at LXR-beta in cynomolgus monkey assessed as ABCG1 gene induction by measuring total RNA level at 0.3 mg/ kg, po qd administered via gavage for 14 days measured 5 to 6 hrs post-dose", "format": "functional, Macaca fascicularis", "method_in_brief": "as §3"}, "[8]": {"target": "Retinoic acid receptor RXR-alpha/oxysterols receptor LXR-beta (Homo sapiens, UniProt P55055)", "sequence (P19793 whole entry, one chain of several)": "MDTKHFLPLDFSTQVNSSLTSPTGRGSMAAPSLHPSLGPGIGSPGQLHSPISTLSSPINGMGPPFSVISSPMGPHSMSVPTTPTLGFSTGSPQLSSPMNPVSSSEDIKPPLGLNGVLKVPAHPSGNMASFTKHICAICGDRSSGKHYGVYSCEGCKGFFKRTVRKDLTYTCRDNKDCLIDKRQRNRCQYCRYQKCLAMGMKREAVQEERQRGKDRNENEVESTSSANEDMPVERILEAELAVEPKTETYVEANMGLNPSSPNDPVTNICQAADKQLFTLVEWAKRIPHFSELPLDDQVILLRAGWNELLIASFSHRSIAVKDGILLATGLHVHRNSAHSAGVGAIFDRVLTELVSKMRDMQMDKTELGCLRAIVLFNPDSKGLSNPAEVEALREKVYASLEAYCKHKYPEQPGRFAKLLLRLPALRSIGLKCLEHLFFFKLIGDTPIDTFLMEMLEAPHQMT", "assay": "Displacement of [3H]-24,25-epoxycholesterol from human LXRbeta/RXRalpha expressed in baculovirus infected Sf9 cells by scintillation proximity analysis", "method_in_brief": "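Binding affinity measured using full-length LXRα–RXRα and LXRβ–RXRα heterodimers.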"}, "[9]": {"target": "T3, Oxysterols receptor LXR-alpha (Homo sapiens, UniProt Q13133)", "T3 sequence (Q13133 whole entry)": "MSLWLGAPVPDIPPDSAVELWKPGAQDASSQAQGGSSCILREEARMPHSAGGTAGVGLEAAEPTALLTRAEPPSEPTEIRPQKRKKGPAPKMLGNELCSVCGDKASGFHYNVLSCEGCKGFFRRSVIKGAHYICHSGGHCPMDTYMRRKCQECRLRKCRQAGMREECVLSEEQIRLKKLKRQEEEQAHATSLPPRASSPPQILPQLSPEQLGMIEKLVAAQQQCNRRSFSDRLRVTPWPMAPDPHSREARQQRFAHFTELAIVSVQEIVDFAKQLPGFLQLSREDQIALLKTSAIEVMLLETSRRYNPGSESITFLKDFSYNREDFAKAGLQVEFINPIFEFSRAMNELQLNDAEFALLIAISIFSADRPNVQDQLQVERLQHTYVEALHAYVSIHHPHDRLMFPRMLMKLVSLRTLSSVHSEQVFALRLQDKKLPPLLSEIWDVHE", "assay": "Agonist activity at human LXR-alpha expressed in African green monkey CV1 cells measured after 18 to 20 hrs by luciferase reporter gene assay relative to pan agonist 1-(2,4-difluorobenzyl)-2-oxo-6-(4-phenoxyphenyl)-4-(trifluoromethyl)-1,2-dihydropyridine-3-carbonitrile", "format": "cell-based", "conditions": "CV-1, human; read-out: Efficacy"}, "[10]": {"assay": "Half life in cynomolgus monkey at 3 mg/kg, iv administered as 10 mins infusion by LC/MS/MS analysis", "format": "ADME, organism-based, Macaca fascicularis", "conditions": "in vivo"}, "[11]": {"target": "T4, Nuclear receptor subfamily 1 group I member 2 (Homo sapiens, UniProt O75469)", "T4 sequence (O75469 whole entry)": "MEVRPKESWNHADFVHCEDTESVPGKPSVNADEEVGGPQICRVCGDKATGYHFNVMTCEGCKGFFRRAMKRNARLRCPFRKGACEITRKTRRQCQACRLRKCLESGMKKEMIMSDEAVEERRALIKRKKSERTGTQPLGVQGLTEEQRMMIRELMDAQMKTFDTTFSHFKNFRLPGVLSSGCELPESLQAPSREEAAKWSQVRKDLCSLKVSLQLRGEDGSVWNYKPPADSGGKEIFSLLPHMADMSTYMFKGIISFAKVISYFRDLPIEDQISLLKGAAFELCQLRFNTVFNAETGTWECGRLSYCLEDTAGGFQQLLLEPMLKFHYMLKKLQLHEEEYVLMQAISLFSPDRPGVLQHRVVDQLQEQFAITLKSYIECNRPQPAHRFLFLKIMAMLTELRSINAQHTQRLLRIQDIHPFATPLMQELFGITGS", "assay": "Agonist activity at human PXR expressed in human HepG2 cells assessed as induction of CYP3A4 measured after 24 hrs by AlamarBlue dye-based luciferase reporter gene assay relative to control", "format": "cell-based", "conditions": "hepg2, 24 h"}, "[12]": {"target": "Alpha-1-acid glycoprotein 1 (Homo sapiens, UniProt P02763)", "sequence (P02763 whole entry)": "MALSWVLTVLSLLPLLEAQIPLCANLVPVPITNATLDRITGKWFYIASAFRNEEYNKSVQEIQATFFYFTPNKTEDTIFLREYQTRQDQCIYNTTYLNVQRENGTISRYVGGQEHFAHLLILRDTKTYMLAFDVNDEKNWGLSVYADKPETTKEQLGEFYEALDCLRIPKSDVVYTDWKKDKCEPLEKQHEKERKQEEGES", "assay": "Binding affinity to human alpha-1-AGP at 1 uM measured after 4 hrs by equilibrium dialysis method relative to control", "format": "ADME", "conditions": "isolated protein, 4 h, 1 µM"}, "[13]": {"target": "Albumin (Homo sapiens, UniProt P02768)", "sequence (P02768 whole entry)": "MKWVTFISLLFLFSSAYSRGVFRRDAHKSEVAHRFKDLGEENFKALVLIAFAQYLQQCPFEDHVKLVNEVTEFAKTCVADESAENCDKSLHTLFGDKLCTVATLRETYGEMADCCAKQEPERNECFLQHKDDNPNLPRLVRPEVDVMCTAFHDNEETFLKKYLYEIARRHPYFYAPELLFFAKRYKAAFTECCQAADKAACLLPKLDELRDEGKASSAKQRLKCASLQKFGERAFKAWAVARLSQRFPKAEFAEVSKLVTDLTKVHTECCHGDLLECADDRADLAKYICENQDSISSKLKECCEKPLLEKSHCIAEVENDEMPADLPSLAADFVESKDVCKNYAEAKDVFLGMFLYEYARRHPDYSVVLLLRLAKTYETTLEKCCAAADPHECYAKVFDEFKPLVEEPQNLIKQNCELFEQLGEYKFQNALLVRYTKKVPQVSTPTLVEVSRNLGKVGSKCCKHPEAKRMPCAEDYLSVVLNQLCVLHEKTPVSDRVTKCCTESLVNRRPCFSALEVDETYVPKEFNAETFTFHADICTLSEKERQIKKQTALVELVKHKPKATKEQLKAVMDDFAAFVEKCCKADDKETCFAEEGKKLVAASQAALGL", "assay": "Binding affinity to human serum albumin at 1 uM measured after 4 hrs by equilibrium dialysis method relative to control", "format": "ADME", "conditions": "isolated protein, 4 h, 1 µM"}, "[14]": {"organism": "Macaca fascicularis", "assay": "Agonist activity at LXR-beta in cynomolgus monkey whole blood assessed as ABCA1 gene induction by measuring ABCA1 mRNA level after 4 hrs by SYBR-Green dye-based Q-PCR analysis relative to control", "format": "tissue-based"}, "[15]": {"target": "T4, Nuclear receptor subfamily 1 group I member 2", "assay": "Agonist activity at human PXR expressed in human HepG2 cells assessed as induction of CYP3A4 measured after 24 hrs by AlamarBlue dye-based luciferase reporter gene assay", "format": "cell-based"}, "[16]": {"assay": "Effect on plasma triglyceride level in cynomolgus monkey at 1 mg/kg, po qd administered via gavage for 14 days measured after 24 hrs of last-dose relative to base line", "format": "ADME, organism-based, Macaca fascicularis", "conditions": "in vivo", "method_in_brief": "as §2"}}, "note": "pEC50, pKi: −log10 of the molar value.", "data": [{"molecule": "CC(C)(O)c1cn(-c2ccc(-c3cc(F)c(CO)c(S(C)(=O)=O)c3)cc2F)c(C(C)(C)c2c(Cl)cccc2Cl)n1", "note": "[BMS-852927]", "values": [{"measurement": "Efficacy", "setting": "[1]", "result": 26, "unit": "%"}, {"measurement": "Efficacy", "setting": "[2]", "result": 26, "unit": "%"}, {"measurement": "concentration at 5 h", "setting": "[3]", "result": 7.5, "unit": "nM"}, {"measurement": "pEC50", "setting": "[4]", "result": 7.62}, {"measurement": "Efficacy", "setting": "[5]", "result": 29, "unit": "%"}, {"measurement": "fold change (FC)", "setting": "[6]", "result": 4.7}, {"measurement": "fold change (FC)", "setting": "[7]", "result": 15}, {"measurement": "pKi", "setting": "[8]", "result": 7.92}, {"measurement": "Emax", "setting": "[9]", "result": 20, "unit": "%"}, {"measurement": "t1/2", "setting": "[10]", "result": 12, "unit": "h"}, {"measurement": "Activity", "setting": "[11]", "result": 108, "unit": "%"}, {"measurement": "PB", "setting": "[12]", "result": 97.3, "unit": "%"}, {"measurement": "PB", "setting": "[13]", "result": 96.6, "unit": "%"}, {"measurement": "Efficacy", "setting": "[14]", "result": 32, "unit": "%"}, {"measurement": "pEC50", "setting": "[15]", "result": 6.00}, {"measurement": "Activity", "setting": "[16]", "result": 10, "unit": "%"}]}]}
